# From ChEMBL document CHEMBL3352816, “Synthesis and antiproliferative activity of imidazo[2,1-b][1,3,4]thiadiazole derivatives” (Bioorg Med Chem Lett, 2014)
# Activity calls are given as the source filed them. No cut-off for these calls is given here.
# Legend:
# REH [1] = assay: Induction of apoptosis in human REH cells assessed as loss of mitochondrial membrane potential at 1 uM after 48 hrs using Jc-1 staining by flow cytometric analysis; assay type: functional, cell-based
# Outline: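 Mitochondrial membrane potential in Reh cells after 48 h at 0.1, 0.5, 1 and 5 µM. Cells stained with JC-1 and analysed by flow cytometry as the ratio of red (aggregate) to green (monomer) fluorescent cells. 2,4-DNP-treated cells served as positive control.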
# [2] = Cell cycle arrest in human NALM6 cells assessed as reduction of cells in S phase after 48 hrs using propidium iodide by FACS analysis; assay type: functional, cell-based; conditions: NALM-6
# Outline: (§1)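 Reh and Nalm6 cells exposed 48 h to 0.1, 0.5, 1 and 5 µM, harvested, stained with propidium iodide and analysed by flow cytometry. Gated fractions were sub G1, G1, S and G2. DMSO-treated cells served as vehicle control. Three independent experiments for Reh and two for Nalm6.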
# REH [3] = assay: Cytotoxicity against human REH cells assessed as reduction in cell viability at 0.1 to 10 uM by trypan blue exclusion assay; assay type: functional, cell-based; conditions: TDE = time-dependent effect
# Outline: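 Reh, K562 and Nalm6 leukemic cells were treated with 10, 50, 100 and 250 µM or with 0.1, 0.5, 1, 5 and 10 µM (compounds dissolved in DMSO). Viability was scored by trypan blue after 24, 48 and 72 h. DMSO-treated cells served as vehicle control.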
# [4] = Cell cycle arrest in human NALM6 cells assessed as accumulation at subG1 phase after 48 hrs using propidium iodide by FACS analysis; assay type: functional, cell-based; conditions: NALM-6; outline: as §1
# REH [5] = assay: Induction of apoptosis in human REH cells assessed as dead cells at 1 uM after 48 hrs using annexin-v-FITC/propidium iodide by FACS analysis (reference value: 0.03 %)
# REH [6] = assay: Induction of apoptosis in human REH cells assessed as induction of ROS production at 5 uM after 10 mins by flow cytometric analysis (reference value: 0.33 %); assay type: functional
# REH [7] = assay: Induction of apoptosis in human REH cells assessed as induction of ROS production at 10 uM after 10 mins by flow cytometric analysis (reference value: 0.33 %); assay type: functional
# REH [8] = assay: Induction of apoptosis in human REH cells assessed as viable cells at 1 uM after 48 hrs using annexin-v-FITC/propidium iodide by FACS analysis (reference value: 88.41 %); assay type: functional; conditions: read-out: Activity
# REH [9] = assay: Cytotoxicity against human REH cells assessed as reduction in cell viability at 5 to 10 uM after 48 to 72 hrs by MTT assay; assay type: functional, cell-based
# Outline: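 MTT viability read-out in leukemic cells treated with 10, 50, 100 and 250 µM or with 0.1, 0.5, 1, 5 and 10 µM. Cells harvested after 48 and 72 h. Compounds dissolved in DMSO.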
# REH [10] = assay: Cytotoxicity against human REH cells assessed as induction of cell death at 3 uM after 24 to 72 hrs by live-dead cell assay; assay type: functional, cell-based; conditions: in the assay text read “24 to 48 hrs” for “24 to 72 hrs”
# Outline: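 Reh leukemic and 293T human kidney epithelial cells were treated at 3 µM and compared by live-dead cell assay at 24 and 48 h.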
# REH [11] = assay: Induction of apoptosis in human REH cells assessed as caspase 3 cleavage after 48 hrs by Western blot analysis; assay type: functional, cell-based
# Outline: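 Reh cell lysates were prepared after 48 h treatment at 500 nM and 1 µM, with DMSO-treated cells as control. Western blotting used primary antibodies against KU70, PARP1, caspase 3, BID, caspase 9, FAS and caspase 8, with tubulin also probed.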
structure (smiles),measurement,setting,value
O=Cc1c(-c2ccc(Br)cc2)nc2sc(Cc3ccccc3)nn12,Activity,REH [1],Dose-dependent effect
same,Activity,[2],Dose-dependent effect
same,Activity,REH [3],tde
same,Activity,[4],Dose-dependent effect
same,Activity,REH [5],0.42%
same,Activity,REH [6],0.62%
same,Activity,REH [7],0.41%
same,viability at 1 µM,REH [8],5.23%
same,Activity,REH [9],Active
same,Activity,REH [10],Active
same,Activity,REH [11],Dose-dependent effect
